In publication PMC12722729 (Scientific Reports, 2025):
Several values for one entry are separate records, joined by “and”; a condition that tells them apart may be missing. Equal entries are not always repeated. Where two headings read alike, the source gives them in different places.

Legend:
K562 cells = settings: cited from earlier work
caspase-9 = test: CaspGLOW active caspase staining, caspase-9; format: cell-based, human; settings: Jurkat, OC2 at IC50, 2 and 4 h
Outline: (§1)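 Jurkat E6-1 cells in RPMI-1640 with 10% FBS at 1 × 10⁶ cells/mL were exposed to the test compound for 2 or 4 h. Cells were washed, resuspended in fresh medium and stained 1 h at 37 °C with a FITC-conjugated inhibitor: IETD-FMK (caspase-8), LEHD-FMK (caspase-9) or DEVD-FMK (caspase-3). After washing, cells were read by flow cytometry. Mean ± SEM of 3 replicates; ANOVA/Tukey versus untreated.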

Jurkat cells [1] = test: NAC pre-treatment followed by Annexin V-FITC/PI; format: cell-based, human; settings: 20 or 50 µM NAC 1 h, then OC2 at IC50 24 h
WIL2-NS cells = test: MTT cytotoxicity and selectivity index, WIL2-NS cells; format: cell-based, human; settings: IC50 WIL2-NS compared to IC50 Jurkat
caspase-8 = test: CaspGLOW active caspase staining, caspase-8; format: cell-based, human; settings: Jurkat, OC2 at IC50, 2 and 4 h
Outline: as §1

Jurkat cells [2] = test: DHE staining, intracellular ROS; format: cell-based, human; settings: OC2 at IC50, 1-6 h
cleaved-PARP = test: Western blot, cleaved-PARP; format: cell-based, human; settings: Jurkat, OC2 at IC50, 0.5-6 h
Outline: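 Jurkat cells (1 × 10⁶ cells/mL) were treated with the test compound at its IC50 for 0.5–6 h. Cells were washed in ice-cold PBS and lysed in RIPA, and lysates were cleared at 13500 rpm for 30 min at 4 °C; protein was measured by Bradford. 25 µg per lane was run on SDS-PAGE and transferred to PVDF. Membranes were blocked in 5% BSA/TBS-T for 1.5 h, given primary antibody overnight at 4 °C and HRP anti-rabbit for 1 h, and developed by ECL. β-actin served as loading control. Three independent replicates, arbitrary units, mean ± SEM.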

Jurkat cells [3] = test: Cell cycle checkpoint analysis; format: cell-based, human; settings: OC2 at IC50, 2 and 4 h
Jurkat cells [4] = test: TMRE staining, mitochondrial membrane potential; format: cell-based, human
[5] = cited from earlier work
caspase-3 = test: CaspGLOW active caspase staining, caspase-3; format: cell-based, human; settings: Jurkat, OC2 at IC50, 4 h
Outline: as §1

Jurkat cells [6] = test: MTT cytotoxicity assay, Jurkat cells; format: cell-based, human; settings: read-out: IC50 for Jurkat cell proliferation, 24 h
Outline: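 Jurkat E6-1 cells were grown in RPMI-1640 with L-glutamine, 10% FBS and 1% penicillin-streptomycin at 37 °C and 5% CO2. The test compound was diluted 1:2 serially in medium from a top concentration of 10 or 5 µM. Cells at a final 1 × 10⁶ cells/mL were exposed for 24 h. MTT was added (final 0.45 mg/mL) for 4 h at 37 °C, formazan was dissolved in DMSO, and OD was read at 570 nm. IC50 was taken as 50% growth inhibition. Three independent experiments, mean ± SEM.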

p21 = test: Western blot, p21; format: cell-based, human; settings: Jurkat, OC2 at IC50, 0.5-6 h
Outline: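 Jurkat cells at 1 × 10⁶ cells/mL were treated for 0.5 to 6 h, then washed in ice-cold PBS and lysed in RIPA buffer (spun 13500 rpm, 30 min, 4 °C). Protein was measured by Bradford assay and 25 µg per lane run on SDS-PAGE, then transferred to PVDF. Blots were blocked in 5% BSA/TBS-T for 1.5 h, given primary antibody overnight at 4 °C and HRP anti-rabbit for 1 h, then detected by ECL. β-actin served as loading control; band intensity is in arbitrary units, n = 3.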

Jurkat cells [7] = test: Annexin V-FITC/propidium iodide labelling; format: cell-based, human; settings: 24 h, each compound at its IC50, mean ± SEM
Outline: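 Cells were spun at 220 x g for 5 min at 4 °C and washed in chilled PBS. They were stained with Annexin V-FITC in binding buffer for 13 min at room temperature in the dark, then with PI for 2 min. Samples were diluted in binding buffer and analysed by flow cytometry.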

Structure (SMILES): CC(C)N(C(=S)[S][Sn]([c]1ccccc1)([c]1ccccc1)[c]1ccccc1)C(C)C [OC2, Triphenyltin(IV) diisopropyl dithiocarbamate]
- ROS levels, K562 (K562 cells; IC50 dose, 6 h): substantial elevation in ROS levels (p < 0.05)
- Apoptotic cells, K562 (K562 cells; at IC50 concentration): 57.1 ± 4.5%
- Cell cycle progression, K562 (K562 cells): blocking cell cycle progression at the S phase checkpoint
- Selectivity index (SI), K562 cells (K562 cells): 1
- IC50 (K562 cells; read-out: IC50 (inhibiting 50% of cell growth), K562 cells): 550 nM
- Cells with active caspase-9 (caspase-9): steadily increased from 2 to 4 h post-treatment
- Apoptotic cells after NAC pre-treatment (Jurkat cells [1]): significantly decreased the number of apoptotic cells
- Selectivity index (SI) (WIL2-NS cells): 5.5
- Caspase-8 activation (caspase-8): remained unchanged compared to the control up to 4 h
- Intracellular ROS production (Jurkat cells [2]): time-dependent increase in ROS production
- Cleaved-PARP protein expression (cleaved-PARP): marked rise (p < 0.05) at 6 h
- Cell cycle distribution (Jurkat cells [3]): halted the Jurkat cell cycle in the G0/G1 phase
- TMRE-negative cells (loss of ΔΨm) (Jurkat cells [4]; OC2 at IC50, 1 h): slight increase in TMRE-negative cells
- TMRE-negative cells (loss of ΔΨm) (Jurkat cells [4]; OC2 at IC50, 2 h): 33.0 ± 4.5%
- TMRE-negative cells (loss of ΔΨm) (Jurkat cells [4]; OC2 at IC50, 4 h): 37.4 ± 2.4%
- TMRE-negative cells (loss of ΔΨm) (Jurkat cells [4]; OC2 at IC50, 6 h): 43.2 ± 5.5%
- Predicted CaCo2 permeability / intestinal absorption ([5]; ADMETlab prediction): might possess good intestinal absorption
- Inhibition of major CYP450 enzymes (predicted) ([5]; in silico): predicted not to inhibit any major CYP450 enzymes
- Mutagenic and carcinogenic potential (predicted) ([5]; in silico): may lack mutagenic and carcinogenic potential
- P-gp substrate or inhibitor (predicted) ([5]; in silico): unlikely to be a substrate or inhibitor of P-gp
- Skin sensitization or liver injury (predicted) ([5]; in silico): might not cause skin sensitization or liver injury
- Caspase-3 positive cells (caspase-3): significant increase in caspase-3 positive cells
- IC50 (Jurkat cells [6]; MTT, mean ± S.E.M): 100 ± 10 nM
- p21 protein expression (p21): statistically significant (p < 0.05) at later time points (4 and 6 h)
- Percentage of apoptotic events (Jurkat cells [7]): 55.6 ± 5.0% and 55% and 55.6 ± 4.95%

Structure (SMILES): CCN(CC)C(=S)[S][Sn]([c]1ccccc1)([c]1ccccc1)[c]1ccccc1 [OC5, Triphenyltin(IV) diethyldithiocarbamate]
- Selectivity index (SI) (WIL2-NS cells): 0.57
- IC50 (Jurkat cells [6]; MTT, mean ± S.E.M): 350 ± 10 nM
- Percentage of apoptotic events (Jurkat cells [7]): 73.4 ± 4.8%

Structure (SMILES): C=CCN(CC=C)C(=S)[S][Sn]([S]C(=S)N(CC=C)CC=C)([c]1ccccc1)[c]1ccccc1 [OC3, Diphenyltin(IV) diallyl dithiocarbamate]
- Selectivity index (SI) (WIL2-NS cells): 0.42
- IC50 (Jurkat cells [6]; MTT, mean ± S.E.M): 2800 ± 130 nM
- Percentage of apoptotic events (Jurkat cells [7]): 86.7 ± 2.9%

Structure (SMILES): C=CCN(CC=C)C(=S)[S][Sn]([c]1ccccc1)([c]1ccccc1)[c]1ccccc1 [OC4, Triphenyltin(IV) diallyl dithiocarbamate]
- Selectivity index (SI) (WIL2-NS cells): 1
- IC50 (Jurkat cells [6]; MTT, mean ± S.E.M): 200 ± 10 nM
- Percentage of apoptotic events (Jurkat cells [7]): 84.5 ± 5.3%

Structure (SMILES): COc1cc([C@@H]2c3cc4c(cc3[C@@H](O[C@@H]3O[C@@H]5CO[C@@H](C)O[C@H]5[C@H](O)[C@H]3O)[C@H]3COC(=O)[C@H]23)OCO4)cc(OC)c1O [ETO, Etoposide, reference compound]
- IC50 (Jurkat cells [6]; Homo sapiens, Jurkat): 870 ± 60 nM

Structure (SMILES): CC(C)N(C(=S)[S][Sn]([S]C(=S)N(C(C)C)C(C)C)([c]1ccccc1)[c]1ccccc1)C(C)C [OC1, Diphenyltin(IV) diisopropyl dithiocarbamate]
- Selectivity index (SI) (WIL2-NS cells): 0.37
- IC50 (Jurkat cells [6]; MTT, mean ± S.E.M): 7100 ± 600 nM
- Percentage of apoptotic events (Jurkat cells [7]): 68.1 ± 4.2%
